Measurements as given in ChEMBL document CHEMBL1131023, “Identification of a dihydropyridine as a potent alpha1a adrenoceptor-selective antagonist that inhibits phenylephrine-induced contraction of the human prostate” (J Med Chem, 1998).

Key:
[1] = target: T1, Alpha-1A adrenergic receptor (Homo sapiens, UniProt P35348); test: Binding affinity determined by displacement of [3H]prazosin from alpha-1A adrenergic receptor
T1 sequence (P35348 whole entry): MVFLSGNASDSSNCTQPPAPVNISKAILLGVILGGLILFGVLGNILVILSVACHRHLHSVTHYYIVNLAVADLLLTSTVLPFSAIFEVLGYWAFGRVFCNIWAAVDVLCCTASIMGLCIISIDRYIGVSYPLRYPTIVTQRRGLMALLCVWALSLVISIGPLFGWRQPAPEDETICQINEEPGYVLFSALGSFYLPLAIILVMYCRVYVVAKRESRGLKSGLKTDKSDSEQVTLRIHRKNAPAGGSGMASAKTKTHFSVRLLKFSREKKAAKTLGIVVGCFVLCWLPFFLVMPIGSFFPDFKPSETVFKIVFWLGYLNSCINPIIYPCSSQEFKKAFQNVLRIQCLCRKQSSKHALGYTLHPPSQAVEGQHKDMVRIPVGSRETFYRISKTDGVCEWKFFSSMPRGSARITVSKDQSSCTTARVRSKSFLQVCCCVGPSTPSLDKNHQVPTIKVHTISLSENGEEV

[2] = target: T2, Alpha-2C adrenergic receptor (Homo sapiens, UniProt P18825); test: Binding affinity assayed by displacement of [3H]rauwolscine from human alpha-2C adrenergic receptor
T2 sequence (P18825 whole entry): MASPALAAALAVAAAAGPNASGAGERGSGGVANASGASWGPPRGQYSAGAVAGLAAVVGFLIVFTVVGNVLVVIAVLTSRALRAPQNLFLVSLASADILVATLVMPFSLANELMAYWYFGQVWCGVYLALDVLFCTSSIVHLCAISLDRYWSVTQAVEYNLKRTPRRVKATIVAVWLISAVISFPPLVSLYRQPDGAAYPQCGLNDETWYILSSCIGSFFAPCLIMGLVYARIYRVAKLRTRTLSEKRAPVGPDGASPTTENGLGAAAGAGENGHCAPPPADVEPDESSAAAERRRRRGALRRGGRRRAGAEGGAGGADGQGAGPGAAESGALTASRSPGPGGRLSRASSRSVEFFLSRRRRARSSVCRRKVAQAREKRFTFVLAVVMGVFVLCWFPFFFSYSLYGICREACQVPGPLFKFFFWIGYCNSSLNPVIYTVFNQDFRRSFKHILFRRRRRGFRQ
Procedure, shortened: (§1)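 Radioligand displacement binding at the cloned receptor, incubated for 30 min.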

[3] = target: T3, Alpha-2B adrenergic receptor (Homo sapiens, UniProt P18089); test: Binding affinity determined by displacement of [3H]rauwolscine from alpha-2B adrenergic receptor
T3 sequence (P18089 whole entry): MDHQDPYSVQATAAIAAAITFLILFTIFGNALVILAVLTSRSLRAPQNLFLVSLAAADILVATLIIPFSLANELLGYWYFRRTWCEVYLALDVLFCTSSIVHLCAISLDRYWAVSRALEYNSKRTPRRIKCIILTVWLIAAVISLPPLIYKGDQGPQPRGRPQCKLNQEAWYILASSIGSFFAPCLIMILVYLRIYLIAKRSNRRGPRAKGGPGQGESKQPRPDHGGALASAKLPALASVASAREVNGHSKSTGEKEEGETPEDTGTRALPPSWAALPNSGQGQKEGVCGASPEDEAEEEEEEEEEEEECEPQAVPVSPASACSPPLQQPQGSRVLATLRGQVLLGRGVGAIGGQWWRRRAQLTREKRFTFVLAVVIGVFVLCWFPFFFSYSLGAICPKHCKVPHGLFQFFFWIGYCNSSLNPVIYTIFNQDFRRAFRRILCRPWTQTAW

[4] = target: Voltage-gated L-type calcium channel (Rattus norvegicus, UniProt P22002+Q02485+P27732); test: Binding affinity at the L-type [Ca2+] channel from rat brain homogenate by [3H]nitrendipine displacement.; assay type: tissue-based
[5] = target: T4, Alpha-1B adrenergic receptor (Homo sapiens, UniProt P35368); test: Binding affinity determined by displacement of [3H]prazosin from alpha-1B adrenergic receptor
T4 sequence (P35368 whole entry): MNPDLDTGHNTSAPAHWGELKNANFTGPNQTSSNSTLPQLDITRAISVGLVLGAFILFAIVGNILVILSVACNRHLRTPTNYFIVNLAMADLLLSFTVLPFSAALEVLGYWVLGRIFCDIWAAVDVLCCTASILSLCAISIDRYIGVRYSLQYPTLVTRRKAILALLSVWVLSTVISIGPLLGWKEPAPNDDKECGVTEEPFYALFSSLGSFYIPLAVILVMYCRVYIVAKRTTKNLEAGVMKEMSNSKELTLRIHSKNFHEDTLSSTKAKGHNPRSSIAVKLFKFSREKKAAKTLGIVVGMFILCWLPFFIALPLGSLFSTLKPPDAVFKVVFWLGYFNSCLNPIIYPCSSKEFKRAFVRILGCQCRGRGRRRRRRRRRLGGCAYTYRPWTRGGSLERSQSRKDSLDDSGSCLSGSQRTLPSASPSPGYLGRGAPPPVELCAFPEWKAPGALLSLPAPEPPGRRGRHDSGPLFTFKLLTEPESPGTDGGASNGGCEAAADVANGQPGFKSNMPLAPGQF

[6] = target: T5, Alpha-2A adrenergic receptor (Homo sapiens, UniProt P08913); test: Binding affinity determined by displacement of [3H]rauwolscine from alpha-2A adrenergic receptor; procedure, shortened: as §1
T5 sequence (P08913 whole entry): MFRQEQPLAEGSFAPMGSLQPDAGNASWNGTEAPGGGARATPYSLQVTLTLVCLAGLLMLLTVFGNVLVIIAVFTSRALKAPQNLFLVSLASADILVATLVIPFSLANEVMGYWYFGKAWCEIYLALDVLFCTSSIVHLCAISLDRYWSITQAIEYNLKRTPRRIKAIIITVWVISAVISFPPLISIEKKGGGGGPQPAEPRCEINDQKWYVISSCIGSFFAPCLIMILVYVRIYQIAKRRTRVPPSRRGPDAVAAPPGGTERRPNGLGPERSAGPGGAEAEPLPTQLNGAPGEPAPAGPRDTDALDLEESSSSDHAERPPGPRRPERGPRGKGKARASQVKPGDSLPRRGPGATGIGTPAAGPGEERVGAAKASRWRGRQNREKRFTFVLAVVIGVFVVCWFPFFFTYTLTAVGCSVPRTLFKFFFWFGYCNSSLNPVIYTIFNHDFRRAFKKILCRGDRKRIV

[7] = target: T6, Alpha-1D adrenergic receptor (Homo sapiens, UniProt P25100); test: Binding affinity determined by displacement of [3H]prazosin from alpha-1D adrenergic receptor; procedure, shortened: as §1
T6 sequence (P25100 whole entry): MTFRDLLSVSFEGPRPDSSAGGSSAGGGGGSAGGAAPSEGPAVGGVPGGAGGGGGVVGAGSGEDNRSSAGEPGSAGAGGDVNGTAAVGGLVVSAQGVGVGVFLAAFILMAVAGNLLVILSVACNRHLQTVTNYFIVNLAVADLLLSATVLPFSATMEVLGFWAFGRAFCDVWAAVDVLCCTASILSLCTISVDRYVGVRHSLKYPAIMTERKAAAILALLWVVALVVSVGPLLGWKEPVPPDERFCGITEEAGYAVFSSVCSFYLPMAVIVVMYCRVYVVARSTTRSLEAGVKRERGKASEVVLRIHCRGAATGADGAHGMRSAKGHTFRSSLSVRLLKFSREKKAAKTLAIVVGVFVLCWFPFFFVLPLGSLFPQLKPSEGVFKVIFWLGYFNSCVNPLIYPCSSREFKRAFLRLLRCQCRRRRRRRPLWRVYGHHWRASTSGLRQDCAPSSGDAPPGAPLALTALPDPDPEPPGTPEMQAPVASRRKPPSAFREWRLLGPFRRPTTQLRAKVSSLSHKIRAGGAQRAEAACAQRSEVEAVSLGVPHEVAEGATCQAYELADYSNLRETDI

| SMILES | Ki [1] [nM] | Ki [2] [nM] | Ki [3] [nM] | Log Ki [4] | Ki [5] [nM] | Ki [6] [nM] | Ki [7] [nM] |
| --- | --- | --- | --- | --- | --- | --- | --- |
| CC1=C(C(N)=O)C(c2ccc3c(c2)OCO3)C(C(=O)NCCCN2CCC(c3ccccc3)(c3ccccc3)CC2)=C(C)N1 (configuration not stated) | 8.71 | 724 | 204 | < -6 | 1170 | 501 | 1150 |
| CC(=O)C1=C(C)NC(C)=C(C(=O)NCCCN2CCC(c3ccccc3)(c3ccccc3)CC2)C1c1ccc2c(c1)OCO2 (configuration not stated) | 8.91 | 407 | 380 | < -6 | 380 | 955 | 457 |
| CO/C(O)=C1\C(C)=NC(C)=C(C(=O)NCCCN2CCC(c3ccccc3)(c3ccccc3)CC2)C1c1ccc2c(c1)OCO2 (configuration not stated) | 1.12 | 575 | 871 | < -6 | 224 | 1120 | 302 |

Results, then the compound that gave them:

| Ki [1] [nM] | Ki [2] [nM] | Ki [3] [nM] | Log Ki [4] | Ki [5] [nM] | Ki [6] [nM] | Ki [7] [nM] | SMILES |
| --- | --- | --- | --- | --- | --- | --- | --- |
| 14.8 | 282 | 372 | < -6 | 135 | 646 | 331 | CO/C(O)=C1\C(C)=NC(C)=C(C(=O)NCCCCN2CCC(c3ccccc3)(c3ccccc3)CC2)C1c1ccc([N+](=O)[O-])cc1 (configuration not stated) |
| 1.38 | 417 | 912 | < -6 | 269 | 1290 | 316 | CO/C(O)=C1\C(C)=NC(C)=C(C(=O)NCCCN2CCC(c3ccccc3)(c3ccccc3)CC2)C1c1ccc(C)cc1 (configuration not stated) |
| 0.229 | 81.3 | 219 | < -6 | 13.5 | 275 | 66.1 | CO/C(O)=C1\C(C)=NC(C)=C(C(=O)NCCCN2CCC(c3ccccc3)CC2)C1c1ccc([N+](=O)[O-])cc1 (configuration not stated) |
